Data taken from ChEMBL document CHEMBL1759837, “Studies on chemical modification and biology of a natural product, gambogic acid (III): determination of the essential pharmacophore for biological activity” (Eur J Med Chem, 2011).

What was measured:
Format in all cases: functional, cell-based
SMMC-7721 = test: Antiproliferative activity against human SMMC7721 cells after 24 hrs by MTT assay; conditions: SMMC-7721, 24 h
How it was run: (§1)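 Cells grown at 37 °C in humidified 5% CO2 with benzylpenicillin and streptomycin. Compounds came from 0.01 mol/L DMSO stocks and were tested at eight two-fold dilutions in triplicate, with medium-only controls, for 24 h. MTT absorbance was read at 570 nm. Survival = A_treatment/A_control × 100. IC50 is the concentration giving 50% viability inhibition, as the mean of two separate experiments.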

HepG2 = test: Antiproliferative activity against human HepG2 cells after 24 hrs by MTT assay; conditions: HepG2, 24 h
How it was run: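 Tetrazolium MTT viability test; cells exposed to compound 24 h, absorbance read at 570 nm. Survival ratio = A treated / A control × 100%; IC50 is the concentration giving 50% loss of viability. Eight concentrations in two-fold dilutions, triplicate wells, mean of two separate experiments. Compounds dissolved in DMSO (0.01 mol/L stock); control wells received medium only.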

BGC-823 = test: Antiproliferative activity against human BGC823 cells after 24 hrs by MTT assay; conditions: BGC-823, 24 h; how it was run: as §1
MCF7 = test: Antiproliferative activity against human MCF7 cells after 24 hrs by MTT assay; conditions: MCF7, 24 h; how it was run: as §1

IC50 (SMMC-7721): 12.3 µM | IC50 (HepG2): 23.4 µM | IC50 (BGC-823): 17.6 µM | IC50 (MCF7): 12.4 µM
Structure (SMILES): CC(C)=CCC12OC(C)(C)C3CC(C=C4C(=O)c5ccc(O)cc5OC431)C2=O (centres undefined)
